Autophagy mod = alters autophagy in cells; MEF GFP-LC3 puncta imaging; test concentration mostly 10 µM; calls only at 10 µM (by protocol); actives 0.98% (n = 190,000); AID 463193;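 active = percentage of spot-positive cells more than 3 SD above its plate mean, without a fluorescence outlier flag or 80% toxicity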;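 also: spot-positive cell cutoff set from DMSO-treated cells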
bCat nuc transl = beta-catenin nuclear translocation modulation; HeLa beta-catenin nuclear translocation, immunofluorescence imaging; nuclear translocation activity, % at 5 µM; actives 0.3% (n = 190,000); AID 1665;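 active = nuclear translocation activity above 50% at 5 µM, with a well cell count of 50 or more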;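 also: per-cell ratio of nuclear to cytoplasmic median beta-catenin stain intensity; plate controls were DMSO negative control for no effect and GSK-3 inhibitor IX positive control for full effect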
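Assay system: human HeLa cells, native beta-catenin; doses: 5 µM primary, 0.02–20 µM confirmation; incubation: compound treatment 24 h, 37°C, 5% CO2; technique: fluorescence imaging of beta-catenin antibody stain plus DAPI; measure: % activation, nuclear-to-cytoplasmic median beta-catenin signal ratio per cell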
CHOP inh = inhibitors of CHOP induction in ER stress response; CHO-K1 CHOP-promoter luciferase, tunicamycin-induced, 15-18 h; inhibition, % at 10 µM; actives 3.8% (n = 220,000); AID 2732;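 active = compounds that reduced the stress-induced luciferase reporter signal by more than about 70% of percent inhibition, limit read from the data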;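 also: 0% = tunicamycin plus vehicle and 100% = wells without tunicamycin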
MT stabilizer = microtubule stabilizers in HeLa cells. % tubulin-high responders, % at 10 µM. HeLa tubulin immunostaining HCS, 24 h; share of cells brighter than vehicle mean+2SD. actives 0.83% (n = 200,000);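 active = plate Z-score above 3 for both tubulin-high and condensed-nucleus cell shares, with cell loss under 80%, at 10 µM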;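 also: anti alpha tubulin signal scored within the nucleus-defined area of each cell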
L major viab = inhibitors of Leishmania major promastigote growth. AID 1063. inhibition, % at 10 µM. actives 9% (n = 200,000). Leishmania major promastigotes, resazurin fluorescence viability; in the data active = inhibition above about 50%;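 also: promastigotes grown with compound for 44 hours at 28 °C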
Dynein transport = dynein cargo transport inhibition; 3617.4 mouse cells, GR-EGFP nuclear translocation imaging; test concentration mostly 20 µM; stimulated with dexamethasone, 1 µM; active compounds read low; z-score, hits read low; actives 0.47% (n = 220,000); AID 1381;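 active = plate z-score of nuclear minus cytoplasmic receptor signal below a set negative limit, without overly bright fluorescence or cell loss, cut at about -3.5 in these data, passing the limit was not always enough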;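 also: z-score of nuclear minus cytoplasmic ring GR-EGFP intensity difference per well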
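medium = tetracycline-free induction medium containing charcoal-stripped FBS | probe or stimulus = dexamethasone, 1.0 µM final | timing = 48 h induction, then 1 h compound, then 30 min agonist, 37 °C | detection = automated 10x imaging of fixed Hoechst-stained cells | read-out basis = nuclear versus cytoplasmic GR-EGFP signal, averaged per well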
* hit, by the source's call; i = inactive; u = inconclusive; x = no result shown. The list is not random: actives were taken first. Their share in the collection is about 12%.

SMILES | Autophagy mod | bCat nuc transl | CHOP inh | MT stabilizer | L major viab | Dynein transport
CCCc1nnc(NC(=O)C2CCCO2)s1 (centres undefined) | i | -6 | -14 | 2 | -4 | -0.78
O=C(Nc1ccc(S(=O)(=O)NC2CCCCC2)cc1)c1ccc(Br)o1 | i | 1 | 83* | 1 | 6 | -0.74
Cc1nn(CCO)c2nc(-c3cccs3)cc(C(F)(F)F)c12 | i | 2 | 85* | 5 | 10 | -0.13
O=C1c2cccc(OCc3ccc(F)cc3)c2CCN1Cc1ccc(F)cc1 | i | 1 | 85* | 2 | -5 | -0.88
Cc1ccc(C)c(S(=O)(=O)Nc2ccc3sc(C)nc3c2)c1 | i | 5 | 20 | 5 | 95* | -0.46
CCc1ccc(CNC(=O)C2CCN(S(=O)(=O)N3CCC4(CC3)OCCO4)CC2)cc1 | i | x | 15 | 2 | -3 | -0.34
O=C(CN(c1ccc2c(c1)OCCO2)S(=O)(=O)c1ccccc1)NCc1ccco1 | i | x | -7 | 3 | 92* | -0.29
Cc1ccc2[nH]c(=O)c(COC(=O)C3CCCCC3)cc2c1 | x | 1 | 14 | x | x | -0.26
CC(=O)N(C1=C(N2CCOCC2)C(=O)c2ccccc2C1=O)c1ccc(C(=O)O)cc1 | x | 0 | -1 | x | x | -0.53
CC(=O)Nc1ccc(Nc2cc(C(C)C)nc3c(-c4ccccc4)c(C)nn23)cc1 | x | 0 | 44 | x | x | 0.42
Cn1c(=O)c(NC2CCCCC2)c2c3c(cccc31)C(=O)c1ccccc1-2 | u | -2 | 64 | 4 | 13 | -6.1
CCN1CCCC1CNC(=O)c1c(O)c2c([nH]c1=O)CCCC2 (centres undefined) | i | -3 | -19 | 3 | 52* | -3
COc1ccc(S(=O)(=O)n2nc(-c3cc(OC)c(OC)c(OC)c3)cc2N)cc1OC | i | -1 | -30 | 3 | 4 | -0.12
CCCCN(C)CCCNC(=O)c1cn(CC)c2ccc(S(=O)(=O)N3CCc4ccccc4C3)cc2c1=O | i | -1 | 26 | 4 | 99* | 0.7
CSc1nc(NC(C)(C)C)nc(N2CCOCC2)n1 | i | -3 | 39 | 4 | -1 | 2.8
Cc1c(C(=O)NC2CCCc3ccccc32)oc2ccc(S(=O)(=O)N3CCCCC3)cc12 (centres undefined) | i | -2 | 85* | 5 | 4 | 1.5
CCCSc1nc2c(cnn2-c2ccc(C)c(C)c2)c(=O)[nH]1 | i | x | 29 | 7 | 2 | 0.016
CCCC(CCC)C(=O)Nc1ccc2c(c1)N(C(=O)CCN1CCN(C)CC1)c1ccccc1CC2 | i | -1 | -7 | 3 | -1 | 1.1
Cc1sc(NC(=O)c2ccco2)c(C(c2cccnc2)N2CCC(C)CC2)c1C (centres undefined) | i | -2 | 42 | 3 | 91* | -0.95
c1ccc(-c2nc(N3CCCCCC3)nc(-n3ccnc3)n2)cc1 | i | 1 | 15 | 3 | 96* | 0.59
CC1(C)CC(CC(=O)Nc2ccc([N+](=O)[O-])cc2)C(=O)O1 (centres undefined) | i | -2 | 12 | 3 | 5 | 1.6
NC(=S)Nc1cccc(F)c1 | x | -2 | -13 | x | x | -1
O=C(CCc1ccccc1)NC(NC(=S)Nc1cccc(Cl)c1)C(Cl)(Cl)Cl (centres undefined) | i | -2 | 39 | 3 | 1 | -1.4
COc1ccc2cc(CN(CC3CCCO3)C(=S)Nc3ccccc3)c(=O)[nH]c2c1 (centres undefined) | i | 43 | 4 | 27* | 26 | -0.52
Cc1ccc(C2=Nc3ccccc3N(C(=O)c3ccccc3)C(C)C2)cc1 (centres undefined) | i | x | 29 | 4 | 10 | -0.11
SMILES | Autophagy mod | bCat nuc transl | CHOP inh | MT stabilizer | L major viab | Dynein transport
CCOc1ccc(NC(=O)CSc2nc3ccccc3c(=O)n2CCCC(=O)NCCCN2CCCC2=O)cc1 | i | -1 | -7 | 5 | -8 | -0.3
Cc1oc(-c2cccc(Cl)c2)nc1CN1CCC(C(=O)NCc2ccco2)CC1 | i | -1 | 24 | 2 | -3 | -0.6
Cc1ccc([N+](=O)[O-])cc1N | i | 4 | 9 | 3 | -2 | -0.27
O=C(OC(c1ccccc1)c1nccc2ccccc12)c1cc([N+](=O)[O-])cc([N+](=O)[O-])c1 (centres undefined) | i | 0 | 52 | 5 | 98* | 1
N=c1n(CCN2CCOCC2)c2ccccc2n1Cc1ccccc1Br | i | -2 | -4 | 2 | 95* | -0.62
CN1CCN(C(c2cccc(Cl)c2)c2ccccc2Cl)CC1 (centres undefined) | i | 1 | 44 | 2 | 98* | -0.054
Cc1cc(C(=O)C(C)Sc2cccc[n+]2[O-])c(C)n1-c1ccc(Cl)cc1 (centres undefined) | i | 0 | 14 | 3 | 97* | 0.14

Bioassay records: PubChem BioAssay, several laboratories
